Measured values from ChEMBL document CHEMBL1122260, “Synthesis and biological activity of prostaglandin lactones” (J Med Chem, 1983).
Calls of active or inactive are those of the source. The calls are words filed in the database; no cut-off is given here.

Legend:
[1] = system: Gerbillinae; test: Gerbil colon stimulation relative to PGE1 (100); assay type: functional
In short: (§1)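 Isolated ascending colon from male gerbils (Meriones unguiculatus) mounted in de Jalon's solution (NaCl 154 mM, KCl 0.54 mM, CaCl2 0.27 mM, NaHCO3 1.78 mM, glucose 5.55 mM); isotonic contractions recorded with linear transducers in 5-mL baths.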

[2] = organism: Rattus norvegicus; test: Blood pressure potency in rat relative to PGF2-alpha (100). Range is between (32-100).; assay type: functional
In short: (§2)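 Mature female albino rats, pentobarbital anesthesia (30 mg/kg ip, supplemented as needed), pretreated with atropine sulfate (0.08 mg sc) and pentolinium tartrate (2 mg iv). Test solutions or emulsions injected via femoral vein; carotid arterial pressure recorded by transducer. Change in mmHg (rise or fall) compared with standards: PGE1 for depressor, PGF2α for pressor responses.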

[3] = organism: Rattus norvegicus; test: Blood pressure potency in rat relative to PGF2-alpha (100). Range is between (0.3-1); assay type: functional; in short: as §2
[4] = system: Gerbillinae; test: Gerbil colon stimulation relative to PGE1 (100); Range is between (1-3); assay type: functional; in short: as §1
[5] = organism: Rattus norvegicus; test: Plasma hydrolysis following 20 hr incubation with rat plasma; assay type: functional
In short: (§3)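 Substrates incubated with saline (control), hog liver esterase, or rat, monkey or human blood plasma for 2 h or 20 h; released PGF2α quantified by radioimmunoassay as cross-reactivity with PGF2α antisera. PGF2α itself served as assay positive control. Substrate cross-reaction with the antisera determined separately.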

[6] = organism: Homo sapiens; test: Plasma hydrolysis following 2 hr incubation with human plasma; assay type: functional; in short: as §3
[7] = organism: Homo sapiens; test: Plasma hydrolysis following 20 hr incubation with human plasma; assay type: functional; in short: as §3
[8] = Plasma hydrolysis of percent cross reaction of substrate with PGF2-alpha antisera; assay type: ADME, cell-free; in short: as §3
[9] = organism: Rattus norvegicus; test: Plasma hydrolysis following 2 hr incubation with rat plasma; assay type: functional; in short: as §3
[10] = organism: Sus scrofa; test: Plasma hydrolysis following 2 h incubation with hog liver esterase; assay type: functional; in short: as §3
[11] = system: Monkey; test: Plasma hydrolysis following 20 hr incubation with monkey plasma; assay type: functional, Cercopithecidae; in short: as §3
[12] = organism: Sus scrofa; test: Plasma hydrolysis following 20 hr incubation with hog liver esterase; assay type: functional; in short: as §3
[13] = organism: Rattus norvegicus; test: Blood pressure potency in rat relative to PGE1 (100). Range is between (0.1-3); assay type: functional; in short: as §2
[14] = system: Rattus norvegicus; test: in vivo Urinary excretion of PGF2-alpha metabolite in rats, when administered sc (1 mg/rat) urinary excretion on day 1 Range is between (1.3-1.6).; assay type: functional, Urine
[15] = system: Rattus norvegicus; test: in vivo Urinary excretion of PGF2-alpha metabolite in rats, when administered sc (1 mg/rat) urinary excretion on day 2 Range is between (0.7-1.1).; assay type: functional, Urine
[16] = system: Monkey; test: Plasma hydrolysis following 2 hr incubation with monkey plasma; assay type: functional, Cercopithecidae; in short: as §3
[17] = organism: Rattus norvegicus; test: Blood pressure potency in rat relative to PGE1 (100); assay type: functional; in short: as §2
[18] = system: Gerbillinae; test: Gerbil colon stimulation relative to PGE1 (100); Range from (1-3); assay type: functional; in short: as §1
[19] = organism: Rattus norvegicus; test: Blood pressure potency in rat relative to PGF2-alpha (100); value ranges from (3-10); assay type: functional; in short: as §2
[20] = organism: Rattus norvegicus; test: Blood pressure potency in rat relative to PGE1 (100); IA means inactive; assay type: functional, organism-based; in short: as §2
[21] = system: Gerbillinae; test: Gerbil colon stimulation relative to PGE1 (100); Ranges from (0.1-0.3); assay type: functional; in short: as §1
[22] = organism: Rattus norvegicus; test: Blood pressure potency in rat relative to […]; T denotes toxic; assay type: organism-based; in short: as §2
[23] = system: Rattus norvegicus; test: in vivo Urinary excretion of PGF2-alpha metabolite in rats, when administered sc (1 mg/rat) urinary excretion on day. c1(27.2-31.1); assay type: functional, Urine
[24] = system: Rattus norvegicus; test: in vivo urinary excretion of PGF2-alpha metabolite in rats, when administered sc (1 mg/rat) urinary excretion on day 2. Range is between (1.2-2.0); assay type: functional, Urine
[25] = organism: Rattus norvegicus; test: Blood pressure potency in rat relative to PGF2-alpha (100); value ranges from (0.3-1); assay type: functional; in short: as §2
[26] = system: Gerbillinae; test: Gerbil colon stimulation relative to PGE1 (100); Range from (0.3-1); assay type: functional; in short: as §1
[27] = organism: Rattus norvegicus; test: Blood pressure potency in rat relative to PGE1 (100); value ranges from (0.1-0.3); assay type: functional; in short: as §2
[28] = system: Gerbillinae; test: Gerbil colon stimulation relative to PGE1 (100); Range from (32-100); assay type: functional; in short: as §1
[29] = organism: Rattus norvegicus; test: Blood pressure potency in rat relative to PGE1 (100); Range is between (1-3); assay type: functional; in short: as §2
[30] = organism: Rattus norvegicus; test: Blood pressure potency in rat relative to PGF2-alpha (100). Range is between(3-10).
[31] = organism: Rattus norvegicus; test: Blood pressure potency in rat relative to PGE1 (100); compound is biphasic and weak.; assay type: functional, organism-based; in short: as §2
[32] = system: Gerbillinae; test: Gerbil colon stimulation relative to PGE1 (100); Range is between (0.3-1); assay type: functional; in short: as §1
[33] = system: Gerbillinae; test: Gerbil colon stimulation relative to PGE1 (100); Range from (0.1-0.3); assay type: functional; in short: as §1
[34] = organism: Rattus norvegicus; test: Blood pressure potency in rat relative to PGE1 (100); value ranges from( 0.1-0.3); assay type: functional; in short: as §2
[35] = system: Gerbillinae; test: Gerbil colon stimulation relative to PGE1 (100); Range is between (0.1-0.3); assay type: functional; in short: as §1
[36] = system: Rattus norvegicus; test: In vivo urinary excretion of PGF2-alpha metabolite in rats, when administered sc (1 mg/rat) urinary excretion on day 2 Range is between (2.2-5.6).; assay type: functional, Urine
[37] = system: Rattus norvegicus; test: In vivo urinary excretion of PGF2-alpha metabolite in rats, when administered sc (1 mg/rat) urinary excretion on day 1 Range is between (31.9-155).; assay type: functional, Urine
[38] = organism: Rattus norvegicus; test: Blood pressure potency in rat relative to PGE1 (100). Range is between (10-32); assay type: functional; in short: as §2
[39] = system: Rattus norvegicus; test: in vivo urinary excretion of PGF2-alpha metabolite in rats, when administered sc (1 mg/rat) urinary excretion on day 2; assay type: functional, Urine
[40] = system: Rattus norvegicus; test: in vivo urinary excretion of PGF2-alpha metabolite in rats, when administered sc (1 mg/rat) urinary excretion on day 1; assay type: functional, Urine

With `O=C1CCC/C=C\C[C@@H]2C(/C=C\[C@@H](CCc3ccccc3)O1)[C@H](O)C[C@@H]2O` (stereo not given in full) the Relative potency [1] was <0.1 and the Relative potency [2] was 32.

With `CCCCC[C@](C)(O)/C=C/C1[C@@H]2C[C@@H](O)[C@H]1C/C=C\CCCC(=O)O2` (stereo not given in full) the Relative potency [1] was <0.1 and the Relative potency [3] was 0.3.

`CCCCC[C@H](O)/C=C/C1[C@H](O)C[C@@H]2OC(=O)CCC/C=C\C[C@H]12` (stereo not given in full) showed a Relative potency [4] of 1, a Hydrolysis [5] of 0.8% and a Hydrolysis [6] of 0.06%. For the same compound, the Hydrolysis [7] was 0.4%, the Cross reaction [8] was < 0.05% and the Hydrolysis [9] was 0.2%. For the same compound, the Hydrolysis [10] was 0.2%, the Hydrolysis [11] was 0.3% and the Hydrolysis [12] was 1.8%. The Relative potency [13] was 0.1, the Urinary excretion [14] was 1.4 µg and the Urinary excretion [15] was 0.9 µg. For the same compound, the Hydrolysis [16] was 0.06%.

For `CCCCC[C@@H]1/C=C\C2[C@H](O)CC(=O)[C@@H]2CCCCCCC(=O)O1` (stereo not given in full), the Relative potency [1] was <0.1 and the Relative potency [17] was <0.1.

Work on `C[C@@](O)(/C=C/C1[C@H](O)C[C@@H]2OC(=O)CCC/C=C\C[C@H]12)CCc1ccccc1` (stereo not given in full) yielded a Relative potency [18] of 1 and a Relative potency [19] of 3.

For `O=C1CCC/C=C\C[C@@H]2C(/C=C\[C@@H](COc3ccccc3)O1)[C@H](O)C[C@@H]2O` (stereo not given in full), the Relative potency [20] was “inactive”, the Relative potency [21] was 0.1 and the Relative potency [22] was “Toxic”.

`CCCCC[C@H](O)/C=C/C1[C@@H]2C[C@@H](O)[C@H]1C/C=C\CCCC(=O)O2` (stereo not given in full) gave a Urinary excretion [23] of 27.2 µg, a Hydrolysis [5] of 80.6% and a Urinary excretion [24] of 1.6 µg. The Hydrolysis [6] was 0.2%, the Hydrolysis [7] was 0.6% and the Cross reaction [8] was 0.09%. For the same compound, the Hydrolysis [9] was 43%, the Relative potency [25] was 0.3 and the Hydrolysis [10] was 28.3%. For the same compound, the Hydrolysis [11] was 15.5%, the Hydrolysis [12] was 100% and the Relative potency [26] was 0.3. The Hydrolysis [16] was 2.4%.

Compound `CCCCC(C)(C)[C@H](O)/C=C/C1[C@H](O)C[C@@H]2OC(=O)CCC/C=C\C[C@H]12` (stereo not given in full) has a Relative potency [27] of 0.1 and a Relative potency [28] of 32.

With `CCCCC[C@@H]1/C=C\C2[C@H](O)C[C@H](O)[C@@H]2CCCCCCC(=O)O1` (stereo not given in full) the Relative potency [1] was <0.1 and the Relative potency [17] was <0.1.

`CCCCC[C@@H]1/C=C\C2[C@H](O)CC(=O)[C@@H]2C/C=C\CCCC(=O)O1` (stereo not given in full) gave a Relative potency [4] of 1 and a Relative potency [29] of 1.

Compound `CCCCC[C@@H]1/C=C\C2C=CC(=O)[C@@H]2C/C=C\CCCC(=O)O1` (stereo not given in full) has a Relative potency [4] of 0.1 and a Relative potency [17] of 0.1.

For `CCCCC[C@](C)(O)/C=C/C1[C@H](O)C[C@@H]2OC(=O)CCC/C=C\C[C@H]12` (stereo not given in full), the Relative potency [4] was 1 and the Relative potency [30] was 3.

For `CCCCC[C@@H](/C=C/C1[C@H](O)C[C@H](O)[C@@H]1C/C=C\CCCC(=O)O)OC(C)=O` (stereo not given in full), the Hydrolysis [5] was 25.7%, the Hydrolysis [6] was 3.3% and the Hydrolysis [7] was 6.8%. It also gave a Cross reaction [8] of 2.4%, a Hydrolysis [9] of 18% and a Hydrolysis [10] of 59.1%. The Hydrolysis [11] was 9.4%, the Hydrolysis [12] was 85% and the Hydrolysis [16] was 3.6%.

For `O=C1CCC/C=C\C[C@H]2C(=O)C[C@@H](O)C2/C=C\[C@@H](CCc2ccccc2)O1` (stereo not given in full), the Relative potency [31] was “Weak” and the Relative potency [32] was 0.3.

Compound `CCCCC[C@@H]1/C=C\C2C(=O)CC(O)[C@@H]2C/C=C\CCCC(=O)O1` (stereo not given in full) has a Relative potency [27] of 0.1 and a Relative potency [33] of 0.1.

Compound `CCCCC[C@](C)(O)/C=C/C1[C@H](O)C[C@@H]2OC(=O)C(F)(F)CC/C=C\C[C@H]12` (stereo not given in full) has a Relative potency [18] of 1 and a Relative potency [34] of 0.1.

For `CCCCC[C@@H]1/C=C\C2[C@H](O)C[C@H](O)[C@@H]2C/C=C\CCCC(=O)O1` (stereo not given in full), the Hydrolysis [5] was 58.7%, the Relative potency [35] was 0.1 and the Urinary excretion [36] was 3.9 µg. For the same compound, the Hydrolysis [6] was 55.6%, the Hydrolysis [7] was 57.9% and the Cross reaction [8] was 0.9%. The Hydrolysis [9] was 51.4%, the Hydrolysis [10] was 55.3% and the Hydrolysis [11] was 41.7%. The Hydrolysis [12] was 75.6%, the Relative potency [17] was <0.1 and the Urinary excretion [37] was 77.1 µg. It also gave a Hydrolysis [16] of 8.4%.

With `CCCCC[C@H](O)/C=C/C1C(=O)C[C@@H]2OC(=O)CCC/C=C\C[C@H]12` (stereo not given in full) the Relative potency [38] was 10 and the Relative potency [32] was 0.3.

In the case of `CCCCC[C@@H]1/C=C\C2CCC(=O)[C@@H]2C/C=C\CCCC(=O)O1` (stereo not given in full), the Relative potency [17] is reported as <0.1 and the Relative potency [33] is reported as 0.1.

In the case of `CCCCC[C@H](O)/C=C/[C@@H]1[C@@H](C/C=C\CCCC(=O)O)[C@@H](O)C[C@H]1O` [DINOPROST], the Hydrolysis [5] is reported as 100%, the Hydrolysis [6] is reported as 100% and the Hydrolysis [7] is reported as 100%. For the same compound, the Cross reaction [8] was 100%, the Hydrolysis [9] was 100% and the Hydrolysis [10] was 100%. The Urinary excretion [39] was 14.5 µg, the Hydrolysis [11] was 100% and the Hydrolysis [12] was 100%. For the same compound, the Urinary excretion [40] was 252 µg and the Hydrolysis [16] was 100%.
